In ChEMBL document CHEMBL1138520, “Molecular and conformational determinants of pituitary adenylate cyclase-activating polypeptide (PACAP) for activation of the PAC1 receptor” (J Med Chem, 2009):
pEC50, pIC50: −log10 of the molar value. Where a SMILES comes first, the peptide text is derived from it. [ ]: non-standard residue; d: D form. Hyp = O=C(O)[C@@H]1C[C@@H](O)CN1

How the values were obtained:
[1] = biological target: T1, Pituitary adenylate cyclase-activating polypeptide type I receptor (Homo sapiens, UniProt P41586); assay: Agonist activity at human recombinant PAC1 receptor expressed in CHO cells assessed as PACAP38-induced calcium mobilization by FLIPR assay relative to PACAP38; format: functional, cell-based
Summary of the method: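 CHO cells stably expressing recombinant human PAC1, plated 24 h before assay, loaded with fluo-4 AM for 60 min at 37 °C in the dark, then rinsed into HBSS for 15 min at 37 °C. Peptide was added 18 s into a 150 s read (ex 480/em 525 nm), at final concentrations of 1 × 10-12 to 1 × 10^-5 M. Response was normalised to 1 × 10^-5 M PACAP38 on each plate. EC50 and efficacy came from nonlinear regression; 4-10 independent assays in duplicate.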
Target sequence in this assay (P41586 21-468 limits assumed): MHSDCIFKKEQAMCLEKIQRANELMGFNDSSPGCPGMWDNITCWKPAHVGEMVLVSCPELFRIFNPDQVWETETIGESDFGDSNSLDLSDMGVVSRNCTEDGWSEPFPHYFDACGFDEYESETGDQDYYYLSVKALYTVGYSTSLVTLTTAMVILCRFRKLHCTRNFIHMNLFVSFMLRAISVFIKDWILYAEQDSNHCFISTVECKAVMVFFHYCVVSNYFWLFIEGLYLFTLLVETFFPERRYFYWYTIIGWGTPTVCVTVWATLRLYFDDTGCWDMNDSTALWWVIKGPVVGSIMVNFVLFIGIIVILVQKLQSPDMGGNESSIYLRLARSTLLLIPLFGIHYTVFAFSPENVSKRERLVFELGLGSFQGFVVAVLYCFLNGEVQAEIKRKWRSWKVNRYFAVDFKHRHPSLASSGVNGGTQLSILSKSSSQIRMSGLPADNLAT

[2] = biological target: T1, Pituitary adenylate cyclase-activating polypeptide type I receptor; assay: Agonist activity at human recombinant PAC1 receptor expressed in CHO cells assessed as PACAP38-induced calcium mobilization by FLIPR assay; format: functional, cell-based
Summary of the method: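 CHO cells stably expressing recombinant human PAC1, plated 24 h before assay, loaded with fluo-4 AM for 60 min at 37 °C in the dark, then rinsed into HBSS for 15 min at 37 °C. EC50 and efficacy came from nonlinear regression; 4-10 independent assays in duplicate.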
Target sequence in this assay (P41586 whole entry): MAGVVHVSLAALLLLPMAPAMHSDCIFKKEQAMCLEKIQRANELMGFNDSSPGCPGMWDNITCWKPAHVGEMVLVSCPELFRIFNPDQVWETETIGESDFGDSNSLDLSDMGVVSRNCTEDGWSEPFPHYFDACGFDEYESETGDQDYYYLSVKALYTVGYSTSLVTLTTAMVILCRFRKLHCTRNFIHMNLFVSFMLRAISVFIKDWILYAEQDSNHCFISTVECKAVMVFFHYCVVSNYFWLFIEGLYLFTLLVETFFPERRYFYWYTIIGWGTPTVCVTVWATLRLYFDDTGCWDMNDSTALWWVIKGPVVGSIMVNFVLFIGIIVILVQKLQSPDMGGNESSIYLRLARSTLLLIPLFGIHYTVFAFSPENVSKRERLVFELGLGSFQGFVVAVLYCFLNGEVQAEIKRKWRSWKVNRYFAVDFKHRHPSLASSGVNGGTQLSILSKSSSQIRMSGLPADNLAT

[3] = biological target: T1, Pituitary adenylate cyclase-activating polypeptide type I receptor; assay: Displacement of [125I]Ac-PACAP27 from human recombinant PAC1 receptor expressed in CHO cells by gamma- counter; format: cell-based
Target sequence in this assay (P41586 whole entry): as above

| Structure (SMILES) | Emax [1] [%] | pEC50 [2] | pIC50 [3] |
| --- | --- | --- | --- |
| CC[C@H](C)[C@H](NC(=O)CNC(=O)[C@H](CC(=O)O)NC(=O)[C@H](CO)NC(=O)[C@@H](N)Cc1cnc[nH]1)C(=O)N[C@@H](Cc1ccccc1)C(=O)N[C@@H](C)C(=O)N[C@@H](CC(=O)O)C(=O)N[C@@H](CO)C(=O)N[C@@H](Cc1ccc(O)cc1)C(=O)N[C@@H](CO)C(=O)N[C@@H](CCCNC(=N)N)C(=O)N[C@@H](Cc1ccc(O)cc1)C(=O)N[C@@H](CCCNC(=N)N)C(=O)N[C@@H](CCCCN)C(=O)N[C@@H](CCC(N)=O)C(=O)N[C@@H](CCSC)C(=O)N[C@@H](C)C(=O)N[C@H](C(=O)N[C@@H](CCCCN)C(=O)N[C@@H](CCCCN)C(=O)N[C@@H](Cc1ccc(O)cc1)C(=O)N[C@@H](CC(C)C)C(=O)N[C@@H](C)C(=O)N[C@@H](C)C(=O)N[C@H](C(=O)N[C@@H](CC(C)C)C(N)=O)C(C)C)C(C)C | 112 | 8.06 | 7.97 |
| CC[C@H](C)[C@H](NC(=O)CNC(=O)[C@H](CC(=O)O)NC(=O)[C@H](CO)NC(=O)[C@@H](N)Cc1cnc[nH]1)C(=O)N[C@@H](Cc1ccc(-c2ccccc2)cc1)C(=O)N[C@H](C(=O)N[C@@H](CC(=O)O)C(=O)N[C@@H](CO)C(=O)N[C@@H](Cc1ccc(O)cc1)C(=O)N[C@@H](CO)C(=O)N[C@@H](CCCNC(=N)N)C(=O)N[C@@H](Cc1ccc(O)cc1)C(=O)N[C@@H](CCCNC(=N)N)C(=O)N[C@@H](CCCCN)C(=O)N[C@@H](CCC(N)=O)C(=O)N[C@@H](CCSC)C(=O)N[C@@H](C)C(=O)N[C@H](C(=O)N[C@@H](CCCCN)C(=O)N[C@@H](CCCCN)C(=O)N[C@@H](Cc1ccc(O)cc1)C(=O)N[C@@H](CC(C)C)C(=O)N[C@@H](C)C(=O)N[C@@H](C)C(=O)N[C@H](C(=O)N[C@@H](CC(C)C)C(N)=O)C(C)C)C(C)C)[C@@H](C)O | 104 | 9.00 | 8.35 |
| CC[C@H](C)[C@H](NC(=O)C(C)(C)NC(=O)[C@H](CC(=O)O)NC(=O)[C@H](CO)NC(=O)[C@@H](N)Cc1cnc[nH]1)C(=O)N[C@@H](Cc1ccccc1)C(=O)N[C@H](C(=O)N[C@@H](CC(=O)O)C(=O)N[C@@H](CO)C(=O)N[C@@H](Cc1ccc(O)cc1)C(=O)N[C@@H](CO)C(=O)N[C@@H](CCCNC(=N)N)C(=O)N[C@@H](Cc1ccc(O)cc1)C(=O)N[C@@H](CCCNC(=N)N)C(=O)N[C@@H](CCCCN)C(=O)N[C@@H](CCC(N)=O)C(=O)N[C@@H](CCSC)C(=O)N[C@@H](C)C(=O)N[C@H](C(=O)N[C@@H](CCCCN)C(=O)N[C@@H](CCCCN)C(=O)N[C@@H](Cc1ccc(O)cc1)C(=O)N[C@@H](CC(C)C)C(=O)N[C@@H](C)C(=O)N[C@@H](C)C(=O)N[C@H](C(=O)N[C@@H](CC(C)C)C(N)=O)C(C)C)C(C)C)[C@@H](C)O | 90.2 | 7.31 | 7.29 |
| CSCC[C@H](NC(=O)[C@H](CCC(N)=O)NC(=O)[C@H](CCCCN)NC(=O)[C@H](CCCNC(=N)N)NC(=O)[C@H](Cc1ccc(O)cc1)NC(=O)[C@H](CCCNC(=N)N)NC(=O)[C@H](CO)NC(=O)[C@H](Cc1ccc(O)cc1)NC(=O)[C@H](CO)NC(=O)[C@H](CC(=O)O)NC(=O)[C@@H](NC(=O)[C@H](Cc1ccccc1)NC(=O)[C@H](C)NC(=O)CNC(=O)[C@H](CC(=O)O)NC(=O)[C@H](CO)NC(=O)[C@@H](N)Cc1cnc[nH]1)[C@@H](C)O)C(=O)N[C@@H](C)C(=O)N[C@H](C(=O)N[C@@H](CCCCN)C(=O)N[C@@H](CCCCN)C(=O)N[C@@H](Cc1ccc(O)cc1)C(=O)N[C@@H](CC(C)C)C(=O)N[C@@H](C)C(=O)N[C@@H](C)C(=O)N[C@H](C(=O)N[C@@H](CC(C)C)C(=O)NCC(=O)N[C@@H](CCCCN)C(=O)N[C@@H](CCCNC(=N)N)C(=O)N[C@@H](Cc1ccc(O)cc1)C(=O)N[C@@H](CCCCN)C(=O)N[C@@H](CCC(N)=O)C(=O)N[C@@H](CCCNC(=N)N)C(=O)N[C@H](C(=O)N[C@@H](CCCCN)C(=O)N[C@@H](CC(N)=O)C(=O)N[C@@H](CCCCN)C(N)=O)C(C)C)C(C)C)C(C)C (H-HSDGAFTDSYSRYRKQMAVKKYLAAVLGKRYKQRVKNK-NH2) | 88.3 | 8.02 | 7.46 |
| CC[C@H](C)[C@H](NC(=O)CNC(=O)[C@H](CC(=O)O)NC(=O)[C@H](CO)NC(=O)[C@@H](N)Cc1cnc[nH]1)C(=O)N[C@@H](Cc1ccccc1)C(=O)N(C)[C@H](C(=O)N[C@@H](CC(=O)O)C(=O)N[C@@H](CO)C(=O)N[C@@H](Cc1ccc(O)cc1)C(=O)N[C@@H](CO)C(=O)N[C@@H](CCCNC(=N)N)C(=O)N[C@@H](Cc1ccc(O)cc1)C(=O)N[C@@H](CCCNC(=N)N)C(=O)N[C@@H](CCCCN)C(=O)N[C@@H](CCC(N)=O)C(=O)N[C@@H](CCSC)C(=O)N[C@@H](C)C(=O)N[C@H](C(=O)N[C@@H](CCCCN)C(=O)N[C@@H](CCCCN)C(=O)N[C@@H](Cc1ccc(O)cc1)C(=O)N[C@@H](CC(C)C)C(=O)N[C@@H](C)C(=O)N[C@@H](C)C(=O)N[C@H](C(=O)N[C@@H](CC(C)C)C(N)=O)C(C)C)C(C)C)[C@@H](C)O | 35.4 | 5.67 | 5.69 |
| CC[C@H](C)[C@H](NC(=O)CNC(=O)[C@H](CCCC(=O)O)NC(=O)[C@H](CO)NC(=O)[C@@H](N)Cc1cnc[nH]1)C(=O)N[C@@H](Cc1ccccc1)C(=O)N[C@H](C(=O)N[C@@H](CC(=O)O)C(=O)N[C@@H](CO)C(=O)N[C@@H](Cc1ccc(O)cc1)C(=O)N[C@@H](CO)C(=O)N[C@@H](CCCNC(=N)N)C(=O)N[C@@H](Cc1ccc(O)cc1)C(=O)N[C@@H](CCCNC(=N)N)C(=O)N[C@@H](CCCCN)C(=O)N[C@@H](CCC(N)=O)C(=O)N[C@@H](CCSC)C(=O)N[C@@H](C)C(=O)N[C@H](C(=O)N[C@@H](CCCCN)C(=O)N[C@@H](CCCCN)C(=O)N[C@@H](Cc1ccc(O)cc1)C(=O)N[C@@H](CC(C)C)C(=O)N[C@@H](C)C(=O)N[C@@H](C)C(=O)N[C@H](C(=O)N[C@@H](CC(C)C)C(N)=O)C(C)C)C(C)C)[C@@H](C)O | 29.3 | 6.08 | 6.09 |
| CC[C@H](C)[C@H](NC(=O)CNC(=O)[C@H](CCC(=O)O)NC(=O)[C@H](CO)NC(=O)[C@@H](N)Cc1cnc[nH]1)C(=O)N[C@@H](Cc1ccccc1)C(=O)N[C@H](C(=O)N[C@@H](CC(=O)O)C(=O)N[C@@H](CO)C(=O)N[C@@H](Cc1ccc(O)cc1)C(=O)N[C@@H](CO)C(=O)N[C@@H](CCCNC(=N)N)C(=O)N[C@@H](Cc1ccc(O)cc1)C(=O)N[C@@H](CCCNC(=N)N)C(=O)N[C@@H](CCCCN)C(=O)N[C@@H](CCC(N)=O)C(=O)N[C@@H](CCSC)C(=O)N[C@@H](C)C(=O)N[C@H](C(=O)N[C@@H](CCCCN)C(=O)N[C@@H](CCCCN)C(=O)N[C@@H](Cc1ccc(O)cc1)C(=O)N[C@@H](CC(C)C)C(=O)N[C@@H](C)C(=O)N[C@@H](C)C(=O)N[C@H](C(=O)N[C@@H](CC(C)C)C(=O)NCC(=O)N[C@@H](CCCCN)C(=O)N[C@@H](CCCNC(=N)N)C(=O)N[C@@H](Cc1ccc(O)cc1)C(=O)N[C@@H](CCCCN)C(=O)N[C@@H](CCC(N)=O)C(=O)N[C@@H](CCCNC(=N)N)C(=O)N[C@H](C(=O)N[C@@H](CCCCN)C(=O)N[C@@H](CC(N)=O)C(=O)N[C@@H](CCCCN)C(N)=O)C(C)C)C(C)C)C(C)C)[C@@H](C)O (H-HSEGIFTDSYSRYRKQMAVKKYLAAVLGKRYKQRVKNK-NH2) | 87.6 | 8.82 | 8.15 |
| CC[C@H](C)[C@H](NC(=O)CNC(=O)[C@H](CC(=O)O)NC(=O)[C@@H]1C[C@@H](O)CN1C(=O)[C@@H](N)Cc1cnc[nH]1)C(=O)N[C@@H](Cc1ccccc1)C(=O)N[C@H](C(=O)N[C@@H](CC(=O)O)C(=O)N[C@@H](CO)C(=O)N[C@@H](Cc1ccc(O)cc1)C(=O)N[C@@H](CO)C(=O)N[C@@H](CCCNC(=N)N)C(=O)N[C@@H](Cc1ccc(O)cc1)C(=O)N[C@@H](CCCNC(=N)N)C(=O)N[C@@H](CCCCN)C(=O)N[C@@H](CCC(N)=O)C(=O)N[C@@H](CCSC)C(=O)N[C@@H](C)C(=O)N[C@H](C(=O)N[C@@H](CCCCN)C(=O)N[C@@H](CCCCN)C(=O)N[C@@H](Cc1ccc(O)cc1)C(=O)N[C@@H](CC(C)C)C(=O)N[C@@H](C)C(=O)N[C@@H](C)C(=O)N[C@H](C(=O)N[C@@H](CC(C)C)C(=O)NCC(=O)N[C@@H](CCCCN)C(=O)N[C@@H](CCCNC(=N)N)C(=O)N[C@@H](Cc1ccc(O)cc1)C(=O)N[C@@H](CCCCN)C(=O)N[C@@H](CCC(N)=O)C(=O)N[C@@H](CCCNC(=N)N)C(=O)N[C@H](C(=O)N[C@@H](CCCCN)C(=O)N[C@@H](CC(N)=O)C(=O)N[C@@H](CCCCN)C(N)=O)C(C)C)C(C)C)C(C)C)[C@@H](C)O (H-H[Hyp]DGIFTDSYSRYRKQMAVKKYLAAVLGKRYKQRVKNK-NH2) | 94 | 9.15 | 8.07 |
| CC[C@H](C)[C@H](NC(=O)CNC(=O)[C@H](CC(=O)O)NC(=O)[C@H](CO)NC(=O)[C@@H](N)Cc1cnc[nH]1)C(=O)N[C@@H](Cc1ccccc1)C(=O)N(C)[C@H](C(=O)N[C@@H](CC(=O)O)C(=O)N[C@@H](CO)C(=O)N[C@@H](Cc1ccc(O)cc1)C(=O)N[C@@H](CO)C(=O)N[C@@H](CCCNC(=N)N)C(=O)N[C@@H](Cc1ccc(O)cc1)C(=O)N[C@@H](CCCNC(=N)N)C(=O)N[C@@H](CCCCN)C(=O)N[C@@H](CCC(N)=O)C(=O)N[C@@H](CCSC)C(=O)N[C@@H](C)C(=O)N[C@H](C(=O)N[C@@H](CCCCN)C(=O)N[C@@H](CCCCN)C(=O)N[C@@H](Cc1ccc(O)cc1)C(=O)N[C@@H](CC(C)C)C(=O)N[C@@H](C)C(=O)N[C@@H](C)C(=O)N[C@H](C(=O)N[C@@H](CC(C)C)C(=O)NCC(=O)N[C@@H](CCCCN)C(=O)N[C@@H](CCCNC(=N)N)C(=O)N[C@@H](Cc1ccc(O)cc1)C(=O)N[C@@H](CCCCN)C(=O)N[C@@H](CCC(N)=O)C(=O)N[C@@H](CCCNC(=N)N)C(=O)N[C@H](C(=O)N[C@@H](CCCCN)C(=O)N[C@@H](CC(N)=O)C(=O)N[C@@H](CCCCN)C(N)=O)C(C)C)C(C)C)C(C)C)[C@@H](C)O | 40 | 6.00 | 6.00 |
